{"source": "ChEMBL document CHEMBL4130550", "about": "“Antiproliferative Dimeric Aporphinoid Alkaloids from the Roots of Thalictrum cultratum” (J Nat Prod, 2017)", "key": {"PC-3": {"tested_on": "PC-3", "assay": "Antiproliferative activity against human PC3 cells by MTT assay", "format": "functional, cell-based", "method_in_brief": "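PC-3 (ATCC) in supplemented RPMI-1640 with 10% FBS at 37 °C, 5% CO2. Log-phase cells get graded concentrations in triplicate. MTT (5 mg/mL solution) is added for a further 4 h, then dissolved in DMSO and read at 490 nm. IC50 is from the average of three parallel experiments. Negative reference is 0.1% DMSO.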"}, "HL-60 [1]": {"tested_on": "HL-60", "assay": "Cell cycle arrest in human HL60 cells assessed as accumulation at G2 phase at 0.06 uM after 24 hrs by propidium iodide staining based flow cytometric method (reference value: 30.93%)", "format": "functional"}, "HL-60 [2]": {"tested_on": "HL-60", "assay": "Cell cycle arrest in human HL60 cells assessed as accumulation at G1 phase at 0.3 uM after 24 hrs by propidium iodide staining based flow cytometric method (reference value: 43.32%)", "format": "functional"}, "HL-60 [3]": {"tested_on": "HL-60", "assay": "Cell cycle arrest in human HL60 cells assessed as accumulation at G2 phase at 0.3 uM after 24 hrs by propidium iodide staining based flow cytometric method (reference value: 30.93%)", "format": "functional"}, "HL-60 [4]": {"tested_on": "HL-60", "assay": "Cell cycle arrest in human HL60 cells assessed as accumulation at S phase at 1.5 uM after 24 hrs by propidium iodide staining based flow cytometric method (reference value: 25.75%)", "format": "functional"}, "HL-60 [5]": {"tested_on": "HL-60", "assay": "Induction of morphological changes in human HL60 cells assessed as chromatin condensation at 0.06 to 1.5 uM after 24 hrs by Hoechst 33258 staining based fluorescence microscopic analysis", "format": "functional, cell-based"}, "HL-60 [6]": {"tested_on": "HL-60", "assay": "Induction of apoptosis in human HL60 cells assessed as live cells at 0.06 uM after 24 hrs by Annexin-V-APC/7-AAD staining based flow cytometric method (reference value: 95.31%)", "format": "functional", "method_in_brief": "(§1)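 HL-60 are seeded overnight in six-well plates, then treated in triplicate with 0.06, 0.3 or 1.5 μM, or untreated, for 24 h. Cells are washed in PBS and taken up in annexin V binding buffer. Annexin V-APC is added for 15 min in the dark at 25 °C, and 7-AAD just before flow cytometry. Early apoptosis is annexin V-APC only; late apoptosis is annexin V-APC/7-AAD.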"}, "HL-60 [7]": {"tested_on": "HL-60", "assay": "Induction of apoptosis in human HL60 cells assessed as necrotic cells at 0.06 uM after 24 hrs by Annexin-V-APC/7-AAD staining based flow cytometric method (reference value: 0.44%)", "format": "functional", "method_in_brief": "as §1"}, "HL-60 [8]": {"tested_on": "HL-60", "assay": "Induction of apoptosis in human HL60 cells assessed as live cells at 0.3 uM after 24 hrs by Annexin-V-APC/7-AAD staining based flow cytometric method (reference value: 95.31%)", "format": "functional", "method_in_brief": "as §1"}, "HL-60 [9]": {"tested_on": "HL-60", "assay": "Induction of apoptosis in human HL60 cells assessed as early apoptotic cells at 0.3 uM after 24 hrs by Annexin-V-APC/7-AAD staining based flow cytometric method (reference value: 2.26%)", "format": "functional", "method_in_brief": "as §1"}, "HL-60 [10]": {"tested_on": "HL-60", "assay": "Induction of apoptosis in human HL60 cells assessed as necrotic cells at 1.5 uM after 24 hrs by Annexin-V-APC/7-AAD staining based flow cytometric method (reference value: 0.44%)", "format": "functional", "method_in_brief": "as §1"}, "HL-60 [11]": {"tested_on": "HL-60", "assay": "Induction of apoptosis in human HL60 cells after 24 hrs by Annexin-V-APC/7-AAD staining based flow cytometric method", "format": "functional, cell-based", "method_in_brief": "as §1"}, "HL-60 [12]": {"tested_on": "HL-60", "assay": "Induction of apoptosis in human HL60 cells assessed as live cells at 1.5 uM after 24 hrs by Annexin-V-FITC/propidium iodide staining based flow cytometric method (reference value: 94.19%)", "format": "functional"}, "HL-60 [13]": {"tested_on": "HL-60", "assay": "Induction of apoptosis in human HL60 cells assessed as live cells at 1.5 uM after 48 hrs by Annexin-V-FITC/propidium iodide staining based flow cytometric method (reference value: 94.19%)", "format": "functional"}, "HL-60 [14]": {"tested_on": "HL-60", "assay": "Induction of apoptosis in human HL60 cells at 1.5 uM by Annexin-V-FITC/propidium iodide staining based flow cytometric method", "format": "functional, cell-based", "details": "TDE = time-dependent effect"}, "HL-60 [15]": {"tested_on": "HL-60", "assay": "Induction of mitochondrial membrane potential loss in human HL60 cells after 24 hrs by JC1 staining based flow cytometric method", "format": "functional, cell-based"}}, "note": "Active and inactive are the calls of the source. No cut-off for these calls is given here.", "data": [{"molecule": "COc1cc2c(c(Oc3ccc(C[C@H]4c5cc(OC)c6c(c5CCN4C)OCO6)cc3)c1OC)C[C@H]1c3c(c(OC)c(OC)c(OC)c3-2)CCN1C", "values": [{"measurement": "IC50", "setting": "PC-3", "result": 5.59, "unit": "µM"}, {"measurement": "Activity", "setting": "HL-60 [1]", "result": 24.33, "unit": "%"}, {"measurement": "Activity", "setting": "HL-60 [2]", "result": 36.01, "unit": "%"}, {"measurement": "Activity", "setting": "HL-60 [3]", "result": 21.47, "unit": "%"}, {"measurement": "Activity", "setting": "HL-60 [4]", "result": 48.45, "unit": "%"}, {"measurement": "Activity", "setting": "HL-60 [5]", "result": "Active"}, {"measurement": "Activity", "setting": "HL-60 [6]", "result": 79.49, "unit": "%"}, {"measurement": "Activity", "setting": "HL-60 [7]", "result": 3.77, "unit": "%"}, {"measurement": "Activity", "setting": "HL-60 [8]", "result": 69.73, "unit": "%"}, {"measurement": "Activity", "setting": "HL-60 [9]", "result": 22.76, "unit": "%"}, {"measurement": "Activity", "setting": "HL-60 [10]", "result": 7.28, "unit": "%"}, {"measurement": "Activity", "setting": "HL-60 [11]", "result": "Dose-dependent effect"}, {"measurement": "Activity", "setting": "HL-60 [12]", "result": 76.15, "unit": "%"}, {"measurement": "Activity", "setting": "HL-60 [13]", "result": 52.96, "unit": "%"}, {"measurement": "Activity", "setting": "HL-60 [14]", "result": "Tde"}, {"measurement": "Activity", "setting": "HL-60 [15]", "result": "Dose-dependent effect"}]}]}
